Kd and Activity data for one compound are collected here from ChEMBL document CHEMBL4396878, “Mechanisms of Specific versus Nonspecific Interactions of Aggregation-Prone Inhibitors and Attenuators” (J Med Chem, 2019).

Active and inactive are the calls of the source. The calls are words filed in the database; no cut-off is given here. A value given as a limit tells only on which side of the number the result lay.

For data set [1], the target named is T1, Albumin (Homo sapiens, UniProt P02768). Description: Displacement of dansylated arginine from human serum albumin by fluorescence assay. As to conditions: read-out: Kd(app). In a few lines:
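Competition of ligand against 100 μM dansyl-arginine (Sudlow site 1, 1:1 stoichiometry) bound to 2.5 μM HSA. Excitation 370 nm, emission 460 nm. Apparent Kd fitted by Wang's method using least squares, assuming no other ligand sites on HSA, so treated as a maximum apparent value.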

A short description of data set [2]: Binding affinity to Triton-X 100 assessed as aggregate formation at 1:2 ratio of Triton-X 100 to compound by dynamic light scattering analysis. In a few lines: (§1)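 Dynamic light scattering in NMR buffer, samples filtered through 0.22 μm and centrifuged 5 min at 13 500 rpm before measurement. Autocorrelation accumulated 150 s at a 173° scattering angle, in replicates of 3–5, with water viscosity used in analysis; intensity or volume size distributions reported.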

For data set [3], the target named is T2, Rap guanine nucleotide exchange factor 3 (Homo sapiens) (UniProt O95398).
T2 sequence (whole entry): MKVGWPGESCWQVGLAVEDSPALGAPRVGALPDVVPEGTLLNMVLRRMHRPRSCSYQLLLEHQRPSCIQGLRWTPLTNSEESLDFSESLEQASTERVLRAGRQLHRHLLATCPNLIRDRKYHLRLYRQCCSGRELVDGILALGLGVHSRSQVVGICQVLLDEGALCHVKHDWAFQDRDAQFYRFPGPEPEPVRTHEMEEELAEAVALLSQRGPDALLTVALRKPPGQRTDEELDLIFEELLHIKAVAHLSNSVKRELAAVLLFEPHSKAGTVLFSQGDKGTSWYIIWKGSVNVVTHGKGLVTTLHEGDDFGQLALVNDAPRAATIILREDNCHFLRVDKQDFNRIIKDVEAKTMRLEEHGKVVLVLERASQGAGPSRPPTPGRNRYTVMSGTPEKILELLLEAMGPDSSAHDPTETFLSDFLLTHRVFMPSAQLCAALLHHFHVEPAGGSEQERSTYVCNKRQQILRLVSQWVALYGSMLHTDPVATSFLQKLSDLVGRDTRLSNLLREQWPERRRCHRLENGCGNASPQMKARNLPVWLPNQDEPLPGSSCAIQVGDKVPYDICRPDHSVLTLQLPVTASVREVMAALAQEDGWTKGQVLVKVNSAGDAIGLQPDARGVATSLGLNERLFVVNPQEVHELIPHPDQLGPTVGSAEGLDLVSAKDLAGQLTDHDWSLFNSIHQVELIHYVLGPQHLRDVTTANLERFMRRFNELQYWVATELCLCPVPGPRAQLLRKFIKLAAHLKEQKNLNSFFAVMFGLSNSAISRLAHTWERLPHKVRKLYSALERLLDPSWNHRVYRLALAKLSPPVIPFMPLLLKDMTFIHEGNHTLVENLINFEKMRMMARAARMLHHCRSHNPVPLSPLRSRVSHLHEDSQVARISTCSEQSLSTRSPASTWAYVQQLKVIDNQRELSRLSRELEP
Description: Ratio of apparent Kd for binding affinity to human EPAC1 cAMP binding domain (149 to 318 residues) in presence of human serum albumin to apparent Kd for binding affinity to human EPAC1 cAMP binding domain (149 to 318 residues) in absence of human serum albumin.

In data set [4] the target is T2, Rap guanine nucleotide exchange factor 3 (Homo sapiens). As to the kind of experiment: Binding affinity to human EPAC1 cAMP binding domain (149 to 318 residues) assessed as increase in peak intensity at 100 uM in presence of human serum albumin by [15N-1H]HSQC spectroscopic analysis relative to control.
Data set [5] shares this target. As to the kind of experiment: Binding affinity to human EPAC1 cAMP binding domain (149 to 318 residues) assessed as change in chemical shift at 50 to 250 uM using aggregate form of compound by [15N-1H]HSQC spectroscopic analysis.
Data set [6] is described as follows: Binding affinity to Triton-X 100 assessed as aggregate formation at 1:1 ratio of Triton-X 100 to compound by dynamic light scattering analysis. In a few lines: as §1
The nature of data set [7]: Aggregation property of the compound in NMR buffer assessed as diameter of aggregate at 500 uM by dynamic light scattering analysis. It counts as physicochemical. In a few lines:
as §1

Data set [8] is described as follows: Binding affinity to Triton-X 100 assessed as change in chemical shift for aggregate formation at 100 to 300 uM by 1H-NMR analysis.
Data set [9] addresses T2, Rap guanine nucleotide exchange factor 3 (Homo sapiens). As to the kind of experiment: Binding affinity to human EPAC1 cAMP binding domain (149 to 318 residues) assessed as intensity loss using aggregate form of compound by [15N-1H]HSQC spectroscopic analysis.
The target in data set [10] is T3, Rap guanine nucleotide exchange factor 3 (Homo sapiens, UniProt O95398).
T3 sequence (O95398 whole entry): T2 sequence (whole entry)
Description: Binding affinity to human EPAC1 cAMP binding domain (149 to 318 residues) using monomeric form of compound by [15N-1H]HSQC spectroscopic analysis.

In data set [11] the target is T2, Rap guanine nucleotide exchange factor 3 (Homo sapiens). Description: Binding affinity to human EPAC1 cAMP binding domain (149 to 318 residues) at 400 uM in presence of 0.1% triton X-100 by [15N-1H]HSQC spectroscopic analysis.
Data set [12] addresses T1, Albumin. As to the kind of experiment: Binding affinity to human serum albumin assessed as line broadening at 100 uM by 1D 1H NMR analysis.
Data set [13] in a line: Aggregation property of the compound in NMR buffer at 250 uM by surface plasmon resonance analysis. The data set is classed as physicochemical. A digest of the protocol: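 SPR on a nonfunctionalized gold nanoparticle sensor; samples in NMR buffer with DMSO at 1.25%, injected at 33 μL/min alongside matched DMSO controls (with HSA where present, 25 μM), in duplicate. Surface regenerated only after HSA-containing injections.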

The nature of data set [14]: Binding affinity to Triton-X 100 assessed as intra-molecular cross relaxation at 100 uM by NOESY spectra analysis. A digest of the protocol: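 2D NOESY and ROESY of 100 μM ESI with 0.025% Triton X-100 or 500 μM ESI with 0.05% Triton X-100; 2K × 512 complex points, 12 ppm spectral width centred at 4.7 ppm, intra- and intermolecular cross-peaks mapped.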
Data set [15] has as its target T2, Rap guanine nucleotide exchange factor 3 (Homo sapiens). Description: Binding affinity to human EPAC1 cAMP binding domain (149 to 318 residues) at 200 to 300 uM in presence of triton X-100 using aggregate form of compound by [15N-1H]HSQC spectroscopic analysis.
Data set [16] has the same target. Description: Binding affinity to human EPAC1 cAMP binding domain (149 to 318 residues) assessed as change in chemical shift at 100 uM in presence of human serum albumin by [15N-1H]HSQC spectroscopic analysis relative to compound alone.
The nature of data set [17]: Binding affinity to Triton-X 100 assessed as inter-molecular saturation transfer at 100 uM at 6.61 ppm by STD spectra analysis. In a few lines: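 STD NMR, saturation by a train of 40 Gaussian pulses of 50 ms each; selective on-resonance irradiation at the stated ppm (TX at 7.48 ppm), off-resonance at 30 ppm, interleaved and subtracted by phase cycling. 32K points, 16 ppm width centred at 4.7 ppm, 256 scans, 16 dummy scans, 0.1 s recycle delay (~15 min); 3 Hz exponential line broadening.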

The nature of data set [18]: Aggregation property of the compound in NMR buffer assessed as micellar morphology at 200 uM by uranyl acetate staining-based transmission electron microscopic analysis. It counts as physicochemical.

T1 sequence (P02768 whole entry): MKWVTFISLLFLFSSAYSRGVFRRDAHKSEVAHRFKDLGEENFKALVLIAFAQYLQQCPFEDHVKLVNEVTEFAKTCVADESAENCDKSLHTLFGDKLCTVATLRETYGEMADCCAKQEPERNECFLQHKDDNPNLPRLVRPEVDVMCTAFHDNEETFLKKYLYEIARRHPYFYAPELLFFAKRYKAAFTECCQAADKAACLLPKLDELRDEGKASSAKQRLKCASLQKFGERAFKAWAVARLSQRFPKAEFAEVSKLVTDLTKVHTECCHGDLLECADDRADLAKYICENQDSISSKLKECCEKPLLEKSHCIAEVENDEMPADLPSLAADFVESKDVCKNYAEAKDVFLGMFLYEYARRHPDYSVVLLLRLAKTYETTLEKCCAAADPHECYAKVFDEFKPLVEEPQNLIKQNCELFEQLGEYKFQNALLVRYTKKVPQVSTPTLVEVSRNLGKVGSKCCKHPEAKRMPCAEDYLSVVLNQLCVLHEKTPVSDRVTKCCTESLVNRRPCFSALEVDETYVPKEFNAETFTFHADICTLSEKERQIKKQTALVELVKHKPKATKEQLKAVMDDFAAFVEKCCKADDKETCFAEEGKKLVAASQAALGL

Take `CC(C)(C)c1cc(C(=O)/C(C#N)=N/Nc2cccc(Cl)c2)no1`: the Kd is 0.23 µM in data set [1] and 20 µM in [10]. For the same compound, the result in [2], in [5], in data set [8], in data set [9], in data set [11] and in [14] was Active. Moreover, the result in [15] and in data set [17] was Active. Further, the result in data set [3] and in [6] was inactive. The Activity in [4] was 44%; in data set [7] it was 250 nm; in data set [12], “Active”; in [13], “Active”; in data set [16] it was less than 30%; in data set [18] it was “Active”.
